Test results as given in ChEMBL document CHEMBL1144328, “2,3-Diarylthiophenes as selective EP1 receptor antagonists” (Bioorg Med Chem Lett, 2005).
pKi: −log10 of the molar value.

biological target: T1, Prostaglandin E2 receptor EP1 subtype (Homo sapiens) (UniProt P34995); test: Inhibitory activity against Prostaglandin E receptor in functional cell based assay; settings: not given
T1 sequence (whole entry): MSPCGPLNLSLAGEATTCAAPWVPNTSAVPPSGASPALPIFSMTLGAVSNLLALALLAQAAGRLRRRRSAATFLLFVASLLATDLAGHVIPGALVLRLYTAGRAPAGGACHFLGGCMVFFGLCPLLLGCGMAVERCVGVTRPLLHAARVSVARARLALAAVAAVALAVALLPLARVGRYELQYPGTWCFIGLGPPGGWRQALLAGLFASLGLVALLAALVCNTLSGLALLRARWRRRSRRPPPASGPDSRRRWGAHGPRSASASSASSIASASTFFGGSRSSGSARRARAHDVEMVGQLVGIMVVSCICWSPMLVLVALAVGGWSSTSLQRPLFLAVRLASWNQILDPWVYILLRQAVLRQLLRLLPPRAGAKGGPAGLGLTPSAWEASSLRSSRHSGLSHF
Summary of the method: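 HEK293 cells stably expressing human EP1, grown with hygromycin B and G418 at 37 °C and 6% CO2, seeded one day before, then loaded with FLIPR no-wash dye for 1 h at 37 °C in HBSS/20 mM HEPES pH 7.4. FLIPR fluorescence read after a 10 min antagonist preincubation and 5 min PGE2. PGE2 curves (0.001–30 µM) run alone and at three fixed antagonist concentrations; Kb reported.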

Q: Which Kb does the source give for `O=C(O)c1cccc(-c2sccc2-c2cc(Cl)ccc2OCc2ccccc2)n1` here?
A: 1 nM

Q: Which Kb does the source give for `O=C(O)Cc1cccc(-c2sccc2-c2cc(Cl)ccc2OCc2ccccc2)c1` here?
A: 66 nM

Q: Which Kb does the source give for `OC(O)(c1cncc(-c2sccc2-c2cc(Cl)ccc2OCc2ccccc2)c1)C(F)(F)F` here?
A: 70 nM

Q: Which Kb does the source give for `O=C(O)c1cncc(-c2sccc2-c2cc(Cl)ccc2OCc2ccccc2)c1` here?
A: 4 nM

Q: Which Kb does the source give for `NS(=O)(=O)c1cccc(-c2ccsc2-c2cc(Cl)ccc2OCc2ccccc2)c1` here?
A: 100 nM

Q: Which Kb does the source give for `CC(NC(=O)c1cccc(-c2sccc2-c2cc(Cl)ccc2OCc2ccccc2)c1)c1cccnc1` (stereo not given) here?
A: 97 nM

Q: For `O=C(O)c1cccc(-c2sccc2-c2cc(Cl)ccc2OCc2ccccc2)c1`, which Kb is on record?
A: 7 nM

biological target: T2, Prostaglandin E2 receptor EP1 subtype (Rattus norvegicus, UniProt P70597); test: Binding affinity towards Prostaglandin E receptor was determined in rat; settings: not given
T2 sequence (P70597 whole entry): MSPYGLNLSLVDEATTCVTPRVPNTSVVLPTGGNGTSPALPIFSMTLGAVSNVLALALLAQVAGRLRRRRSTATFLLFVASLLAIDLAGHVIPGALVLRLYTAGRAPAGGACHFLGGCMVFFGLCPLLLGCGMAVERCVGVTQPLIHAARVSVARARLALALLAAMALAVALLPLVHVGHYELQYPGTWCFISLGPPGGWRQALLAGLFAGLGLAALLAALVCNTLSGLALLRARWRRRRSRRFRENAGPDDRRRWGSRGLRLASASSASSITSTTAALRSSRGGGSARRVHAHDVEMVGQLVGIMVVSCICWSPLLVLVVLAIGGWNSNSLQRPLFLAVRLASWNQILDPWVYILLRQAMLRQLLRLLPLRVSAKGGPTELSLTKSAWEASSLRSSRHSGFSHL

Q: With `O=C(O)c1cccc(-c2sccc2-c2cc(Cl)ccc2OCc2ccccc2)n1` as the molecule, how does the pKi read?
A: 7.92

system: not listed separately; test: Bioavailability of compound in rat; type: ADME, organism-based; settings: in vivo

Q: With `O=C(O)c1cccc(-c2sccc2-c2cc(Cl)ccc2OCc2ccccc2)n1` as the molecule, how does the bioavailability read?
A: 73%

system: not listed separately; test: Half life of compound in rat; type: ADME; settings: in vivo

Q: Which half-life does the source give for `O=C(O)c1cccc(-c2sccc2-c2cc(Cl)ccc2OCc2ccccc2)n1` here?
A: 4 h

Q: For `O=C(O)Cc1cccc(-c2sccc2-c2cc(Cl)ccc2OCc2ccccc2)c1`, which half-life is on record?
A: 3 h

Q: For `OC(O)(c1cncc(-c2sccc2-c2cc(Cl)ccc2OCc2ccccc2)c1)C(F)(F)F`, which half-life is on record?
A: 2 h

Q: With `O=S(=O)(Cc1ccccc1)Nc1cccc(-c2sccc2-c2cc(Cl)ccc2OCc2ccccc2)c1` as the molecule, how does the half-life read?
A: < 1 h

Q: For `O=C(O)c1cncc(-c2sccc2-c2cc(Cl)ccc2OCc2ccccc2)c1`, which half-life is on record?
A: < 0.5 h

Q: For `NS(=O)(=O)c1cccc(-c2ccsc2-c2cc(Cl)ccc2OCc2ccccc2)c1`, which half-life is on record?
A: 2 h

Q: For `CC(NC(=O)c1cccc(-c2sccc2-c2cc(Cl)ccc2OCc2ccccc2)c1)c1cccnc1` (stereo not given), which half-life is on record?
A: < 1 h

Q: Which half-life does the source give for `OC(c1cncc(-c2sccc2-c2cc(Cl)ccc2OCc2ccccc2)c1)C(F)(F)F` (stereo not given) here?
A: 1 h

Q: With `O=C(Cc1ccccc1)Nc1cccc(-c2sccc2-c2cc(Cl)ccc2OCc2ccccc2)c1` as the molecule, how does the half-life read?
A: < 1 h

Q: For `O=C(O)c1cccc(-c2sccc2-c2cc(Cl)ccc2OCc2ccccc2)c1`, which half-life is on record?
A: < 0.5 h

system: not listed separately; test: Maximum plasma concentration of compound in rat at 4 h; type: ADME, organism-based; settings: not given

Q: With `O=C(O)c1cccc(-c2sccc2-c2cc(Cl)ccc2OCc2ccccc2)n1` as the molecule, how does the Cmax read?
A: 20 µM

biological target: T3, Prostaglandin E2 receptor EP1 subtype (Homo sapiens, UniProt P34995); test: Binding affinity against Prostaglandin E receptor was determined in human; settings: not given
T3 sequence (P34995 whole entry): T1 sequence (whole entry)

Q: With `O=C(O)c1cccc(-c2sccc2-c2cc(Cl)ccc2OCc2ccccc2)n1` as the molecule, how does the pKi read?
A: 8.22

Q: With `O=C(O)Cc1cccc(-c2sccc2-c2cc(Cl)ccc2OCc2ccccc2)c1` as the molecule, how does the pKi read?
A: 7.82

Q: With `OC(O)(c1cncc(-c2sccc2-c2cc(Cl)ccc2OCc2ccccc2)c1)C(F)(F)F` as the molecule, how does the pKi read?
A: 8.40

Q: With `OC(c1cncc(-c2sccc2-c2cc(Cl)ccc2OCc2ccccc2)c1)(C(F)(F)F)C(F)(F)F` as the molecule, how does the pKi read?
A: 6.59

Q: With `O=S(=O)(Cc1ccccc1)Nc1cccc(-c2sccc2-c2cc(Cl)ccc2OCc2ccccc2)c1` as the molecule, how does the pKi read?
A: 7.28

Q: With `O=C(O)c1cncc(-c2sccc2-c2cc(Cl)ccc2OCc2ccccc2)c1` as the molecule, how does the pKi read?
A: 8.52

Q: With `NS(=O)(=O)c1cccc(-c2ccsc2-c2cc(Cl)ccc2OCc2ccccc2)c1` as the molecule, how does the pKi read?
A: 8.10

Q: With `CC(NC(=O)c1cccc(-c2sccc2-c2cc(Cl)ccc2OCc2ccccc2)c1)c1cccnc1` (stereo not given) as the molecule, how does the pKi read?
A: 8.05

Q: With `OC(c1cncc(-c2sccc2-c2cc(Cl)ccc2OCc2ccccc2)c1)C(F)(F)F` (stereo not given) as the molecule, how does the pKi read?
A: 8.52

Q: With `O=C(Cc1ccccc1)Nc1cccc(-c2sccc2-c2cc(Cl)ccc2OCc2ccccc2)c1` as the molecule, how does the pKi read?
A: 8.40

Q: With `N#CC(O)c1cncc(-c2sccc2-c2cc(Cl)ccc2OCc2ccccc2)c1` (stereo not given) as the molecule, how does the pKi read?
A: 7.64

Q: With `O=C(O)c1cccc(-c2sccc2-c2cc(Cl)ccc2OCc2ccccc2)c1` as the molecule, how does the pKi read?
A: 8.40

biological target: T4, Thromboxane A2 receptor (Homo sapiens, UniProt P21731); test: Binding affinity against human Prostanoid TP receptor; settings: not given
T4 sequence (P21731 whole entry): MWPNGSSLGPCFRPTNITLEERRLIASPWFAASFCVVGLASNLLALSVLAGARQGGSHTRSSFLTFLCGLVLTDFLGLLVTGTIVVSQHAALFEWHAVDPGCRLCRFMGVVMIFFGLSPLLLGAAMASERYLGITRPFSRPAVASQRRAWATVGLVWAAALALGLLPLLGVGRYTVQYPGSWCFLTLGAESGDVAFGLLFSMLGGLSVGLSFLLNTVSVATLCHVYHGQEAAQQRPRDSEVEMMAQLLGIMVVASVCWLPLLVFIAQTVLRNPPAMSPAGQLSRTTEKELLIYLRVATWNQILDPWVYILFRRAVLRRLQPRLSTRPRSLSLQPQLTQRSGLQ

Q: With `O=C(O)c1cccc(-c2sccc2-c2cc(Cl)ccc2OCc2ccccc2)n1` as the molecule, how does the pKi read?
A: 6.85

Q: With `O=C(O)Cc1cccc(-c2sccc2-c2cc(Cl)ccc2OCc2ccccc2)c1` as the molecule, how does the pKi read?
A: 6.82

Q: With `OC(O)(c1cncc(-c2sccc2-c2cc(Cl)ccc2OCc2ccccc2)c1)C(F)(F)F` as the molecule, how does the pKi read?
A: 6.66

Q: With `OC(c1cncc(-c2sccc2-c2cc(Cl)ccc2OCc2ccccc2)c1)(C(F)(F)F)C(F)(F)F` as the molecule, how does the pKi read?
A: 6.70

Q: With `O=S(=O)(Cc1ccccc1)Nc1cccc(-c2sccc2-c2cc(Cl)ccc2OCc2ccccc2)c1` as the molecule, how does the pKi read?
A: < 4.68

Q: With `O=C(O)c1cncc(-c2sccc2-c2cc(Cl)ccc2OCc2ccccc2)c1` as the molecule, how does the pKi read?
A: 6.64

Q: With `NS(=O)(=O)c1cccc(-c2ccsc2-c2cc(Cl)ccc2OCc2ccccc2)c1` as the molecule, how does the pKi read?
A: 6.41

Q: With `CC(NC(=O)c1cccc(-c2sccc2-c2cc(Cl)ccc2OCc2ccccc2)c1)c1cccnc1` (stereo not given) as the molecule, how does the pKi read?
A: 5.92

Q: With `OC(c1cncc(-c2sccc2-c2cc(Cl)ccc2OCc2ccccc2)c1)C(F)(F)F` (stereo not given) as the molecule, how does the pKi read?
A: 6.92

Q: With `O=C(Cc1ccccc1)Nc1cccc(-c2sccc2-c2cc(Cl)ccc2OCc2ccccc2)c1` as the molecule, how does the pKi read?
A: < 4.68

Q: With `N#CC(O)c1cncc(-c2sccc2-c2cc(Cl)ccc2OCc2ccccc2)c1` (stereo not given) as the molecule, how does the pKi read?
A: 6.44

Q: With `O=C(O)c1cccc(-c2sccc2-c2cc(Cl)ccc2OCc2ccccc2)c1` as the molecule, how does the pKi read?
A: 7.00

biological target: T3, Prostaglandin E2 receptor EP1 subtype; test: Binding affinity against Prostaglandin E receptor in presence of 2% human serum albumin; settings: not given

Q: With `O=C(O)c1cccc(-c2sccc2-c2cc(Cl)ccc2OCc2ccccc2)n1` as the molecule, how does the pKi read?
A: 6.55

Q: With `O=C(O)Cc1cccc(-c2sccc2-c2cc(Cl)ccc2OCc2ccccc2)c1` as the molecule, how does the pKi read?
A: 6.66

Q: With `OC(O)(c1cncc(-c2sccc2-c2cc(Cl)ccc2OCc2ccccc2)c1)C(F)(F)F` as the molecule, how does the pKi read?
A: 8.30

Q: With `O=S(=O)(Cc1ccccc1)Nc1cccc(-c2sccc2-c2cc(Cl)ccc2OCc2ccccc2)c1` as the molecule, how does the pKi read?
A: 7.14

Q: With `O=C(O)c1cncc(-c2sccc2-c2cc(Cl)ccc2OCc2ccccc2)c1` as the molecule, how does the pKi read?
A: 7.05

Q: With `NS(=O)(=O)c1cccc(-c2ccsc2-c2cc(Cl)ccc2OCc2ccccc2)c1` as the molecule, how does the pKi read?
A: 7.74

Q: With `CC(NC(=O)c1cccc(-c2sccc2-c2cc(Cl)ccc2OCc2ccccc2)c1)c1cccnc1` (stereo not given) as the molecule, how does the pKi read?
A: 7.77

Q: With `OC(c1cncc(-c2sccc2-c2cc(Cl)ccc2OCc2ccccc2)c1)C(F)(F)F` (stereo not given) as the molecule, how does the pKi read?
A: 8.22

Q: With `O=C(Cc1ccccc1)Nc1cccc(-c2sccc2-c2cc(Cl)ccc2OCc2ccccc2)c1` as the molecule, how does the pKi read?
A: 8.30

Q: With `N#CC(O)c1cncc(-c2sccc2-c2cc(Cl)ccc2OCc2ccccc2)c1` (stereo not given) as the molecule, how does the pKi read?
A: 6.80

Q: With `O=C(O)c1cccc(-c2sccc2-c2cc(Cl)ccc2OCc2ccccc2)c1` as the molecule, how does the pKi read?
A: 7.15
